According to ChEMBL document CHEMBL1817664, “Modulation of cell differentiation, proliferation, and tumor growth by dihydrobenzyloxopyrimidine non-nucleoside reverse transcriptase inhibitors” (2011):
Activity calls are given as the source filed them. No cut-off for these calls is given here.

Experiments:
A-375 [1] = test: Antiproliferative activity against human A375 cells assessed as cell growth at 25 uM after 96 hrs by trypan blue assay; format: functional; conditions: A-375, 96 h, read-out: Activity
How it was run: (§1)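 A375 melanoma cells grown in DMEM with 10% FCS at 37 °C, 5% CO2; compounds added in DMSO after 56 h (DMSO 0.005% final for controls). Medium with drug renewed every 48 h. After 96 h, cells harvested and Coulter-counted, with trypan blue exclusion for viability. Counts given as % of DMSO controls; data pooled from three experiments.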

A-375 [2] = test: Induction of human A375 cell differentiation assessed as formation of vimentin intermediate filament at 20 uM after 96 hrs by immunofluorescence analysis; format: functional, cell-based
How it was run: (§2)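 A375 cells cultured 96 h with drug, then fixed in 4% paraformaldehyde for 10 min and permeabilized in 0.2% Triton X-100/PBS for 5 min. Immunostained for tubulin and vimentin, nuclei counterstained with DAPI.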

A-375 [3] = test: Induction of human A375 cell differentiation assessed as microtubule reorganization at 20 uM after 96 hrs by immunofluorescence analysis; format: functional, cell-based; how it was run: as §2
A-375 [4] = test: Antiproliferative activity against human A375 cells at 5 to 10 uM by trypan blue assay; format: functional, cell-based; conditions: TDE = time-dependent effect
How it was run: (§3)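 A375 cells plated at (20-50) × 10^3 per 35 mm dish in DMEM/10% FCS. Drug in DMSO added, renewed every 48 h; DMSO alone for controls. After 48 or 96 h, viable cells counted twice per sample by Coulter counter, with trypan blue check. Cells at time t divided by cells seeded, relative to DMSO control as 100%. Mean and SD: four experiments for dose series (5, 10, 20 μM, 96 h), three for time course (5 or 10 μM).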

A-375 [5] = test: Induction of morphological differentiation in human A375 cells assessed as dentritic-like extension at 5 to 10 uM after 96 hrs by phase contrast microscopy
A-375 [6] = test: Induction of apoptosis in human A375 cells seeded as low density at 20 uM after 96 hrs by propidium iodide staining-based FACS analysis
A-375 [7] = test: Antiproliferative activity against human A375 cells at 20 uM after 96 hrs by trypan blue assay; format: functional; how it was run: as §3
A-375 [8] = test: Induction of apoptosis in human A375 cells seeded as high density at 20 uM after 96 hrs by propidium iodide staining-based FACS analysis
A-375 [9] = test: Antitumor activity against human A375 cells xenografted in athymic nude Harlan mouse assessed as reduced tumor growth at 20 mg/kg, ip administered daily 5 days pre week measured every other day
A-375 [10] = test: Antiproliferative activity against human A375 cells assessed as cell growth at 15 uM after 96 hrs by trypan blue assay; format: functional; conditions: A-375, 96 h, read-out: Activity; how it was run: as §1
A-375 [11] = test: Antiproliferative activity against human A375 cells after 96 hrs by trypan blue assay; format: functional, cell-based; how it was run: as §1
A-375 [12] = test: Induction of apoptosis in human A375 cells after 96 hrs by propidium iodide staining-based FACS analysis; format: functional, cell-based
How it was run: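 A375 cells seeded at low (100 000) or high (300 000) density per 25 cm2 flask and cultured 96 h with 20 μM compound. Harvested for biparametric FACS: DNA content by PI uptake (linear) against side scatter (log); at least 10 000 cells per sample. Apoptotic fraction given as mean and SD of three experiments.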

A-375 [13] = test: Antiproliferative activity against human A375 cells assessed as morphological changes at 5 to 10 uM after 96 hrs by phase contrast microscopy; format: functional, cell-based
How it was run: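 A375 cultures in DMEM/10% FCS exposed to 5, 7.5 or 10 μM drug in DMSO; DMSO-only controls. Dendritic-like extensions scored under phase-contrast or bright-field microscopy.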

A-375 [14] = test: Induction of apoptosis in human A375 cells assessed as necrotic cells at 25 uM after 96 hrs by propidium iodide staining-based FACS analysis; format: functional, cell-based
A-375 [15] = test: Antiproliferative activity against human A375 cells at 350 uM after 96 hrs by trypan blue assay; format: functional
How it was run: (§4)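 A375 melanoma cells were grown in DMEM with 10% FCS, 2 mM L-glutamine and penicillin/streptomycin at 37 °C in 5% CO2, and plated at (20–50) × 10^3 cells per 35 mm plate. Once adherent (56 h), compound in DMSO was added (DMSO 0.005% final), with fresh drug medium every 48 h. After 96 h, viable cells were counted twice by Coulter counter, with trypan blue exclusion. Results are % of DMSO control, pooled from three experiments.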

A-375 [16] = test: Antiproliferative activity against human A375 cells assessed as cell growth at 350 uM after 96 hrs by trypan blue assay; format: functional; conditions: A-375, 96 h, read-out: Activity; how it was run: as §4

Q: Which growth at 25 µM (A-375 [1]) does the source give for `CCC(c1cc(=O)[nH]c(SC)n1)c1c(F)cccc1F` (stereo not drawn) here?
A: 13%

Q: How did the growth at 25 µM (A-375 [1]) turn out when `CCC(C)Sc1nc(C(CC)c2c(F)cccc2F)cc(=O)[nH]1` (stereo not drawn) was run?
A: 13%

Q: For `CCC(c1nc(SC)[nH]c(=O)c1C)c1c(F)cccc1F` (stereo not drawn), which growth at 25 µM (A-375 [1]) is on record?
A: 40%

Q: `CCC(c1nc(SC2CCCC2)[nH]c(=O)c1C)c1c(F)cccc1F` (stereo not drawn) was tested. Which growth at 25 µM (A-375 [1]) did it give?
A: 5%

Q: For `CCC(C)Sc1nc([C@@H](CC)c2c(F)cccc2F)c(C)c(=O)[nH]1` (stereo partly drawn), which Activity (A-375 [2]) is on record?
A: Active

Q: What about the Activity (A-375 [3]) of the same molecule?
A: Active

Q: And the Activity (A-375 [4])?
A: tde

Q: And the Activity (A-375 [5])?
A: Active

Q: What about the Activity (A-375 [6]) of the same molecule?
A: inactive

Q: What about the Activity (A-375 [7]) of the same molecule?
A: 70%

Q: What about the Activity (A-375 [8]) of the same molecule?
A: Active

Q: How did the growth at 25 µM (A-375 [1]) turn out when `CCC(c1cc(O)nc(SC(C)C)n1)c1c(F)cccc1F` (stereo not drawn) was run?
A: 19%

Q: For `CCC(c1nc(SC(C)C)[nH]c(=O)c1C)c1c(F)cccc1F` (stereo not drawn), which growth at 25 µM (A-375 [1]) is on record?
A: 12%

Q: Which results are given for `O=C1Nc2ccc(Cl)cc2[C@@](C#CC2CC2)(C(F)(F)F)O1` [EFAVIRENZ]?
A: Activity (A-375 [9]): Active; growth at 15 µM (A-375 [10]): 51%

Q: With `CCC(c1nc(S)[nH]c(=O)c1C)c1c(F)cccc1F` (stereo not drawn) as the molecule, how does the growth at 25 µM (A-375 [1]) read?
A: 76%

Q: Which results are given for `CCC(C)Sc1nc(C(CC)c2c(F)cccc2F)c(C)c(=O)[nH]1` (mixture of isomers)?
A: Activity (A-375 [11]): Dose-dependent effect; Activity (A-375 [12]): Dose-dependent effect; Activity (A-375 [9]): Active; growth at 25 µM (A-375 [1]): 5%; Activity (A-375 [13]): Active; Activity (A-375 [14]): Active

Q: What does the source list for `Cc1ccnc2c1NC(=O)c1cccnc1N2C1CC1` [NEVIRAPINE]?
A: Activity (A-375 [2]): Active; Activity (A-375 [3]): Active; Activity (A-375 [6]): inactive; Activity (A-375 [15]): 50%; growth at 350 µM (A-375 [16]): 35%; Activity (A-375 [8]): inactive

Q: Which growth at 25 µM (A-375 [1]) does the source give for `CCC(c1cc(O)nc(SC2CCCC2)n1)c1c(F)cccc1F` (stereo not drawn) here?
A: 22%

Q: How did the growth at 25 µM (A-375 [1]) turn out when `CCC(c1cc(=O)[nH]c(S)n1)c1c(F)cccc1F` (stereo not drawn) was run?
A: 100%

Q: `CCC(C)Sc1nc([C@H](CC)c2c(F)cccc2F)c(C)c(=O)[nH]1` (stereo partly drawn) was tested. Which Activity (A-375 [2]) did it give?
A: Active

Q: And the Activity (A-375 [3])?
A: Active

Q: And the Activity (A-375 [4])?
A: tde

Q: What about the Activity (A-375 [5]) of the same molecule?
A: Active

Q: And the Activity (A-375 [6])?
A: inactive

Q: And the Activity (A-375 [9])?
A: Active

Q: And the Activity (A-375 [7])?
A: 70%

Q: What about the Activity (A-375 [8]) of the same molecule?
A: Active
